Series [1] deals with Tyrosine-protein kinase ABL1 (Homo sapiens), P00519 [F317I]. As to the kind of experiment: Binding affinity to human phosphorylated ABL1 F317I mutant (S229 to K512 residues) expressed in mammalian expression system assessed as residual binding level at 1 uM by Kinomescan method relative to control. The procedure, abridged:
(§1)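 Kinome-wide selectivity panel run by the KINOMEscan method, with the test compound at a single concentration of 1 μM. Wild-type and mutant kinases were profiled in the same screen.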

The subject of series [2] is Tyrosine-protein kinase ABL1 (Homo sapiens), P00519 [M351T]. The experiment in a line: Binding affinity to human phosphorylated ABL1 M351T mutant (S229 to K512 residues) expressed in mammalian expression system assessed as residual binding level at 1 uM by Kinomescan method relative to control. The procedure, abridged: as §1
The subject of series [3] is Tyrosine-protein kinase ABL1 (Homo sapiens), P00519 [Y253F]. As to the kind of experiment: Binding affinity to human phosphorylated ABL1 Y253F mutant (S229 to K512 residues) expressed in mammalian expression system assessed as residual binding level at 1 uM by Kinomescan method relative to control. The procedure, abridged:
as §1

For series [4], the system named is ALK tyrosine kinase receptor (Homo sapiens), Q9UM73 [L1196M]. As to the kind of experiment: Binding affinity to wild-type human partial length ALK L1196M mutant (I1088 to E1409 residues) expressed in mammalian expression system assessed as residual binding level at 1 uM by Kinomescan method relative to control.
In series [5] the test system is Serine/threonine-protein kinase B-raf (Homo sapiens), P15056 [V600E]. The experiment in a line: Binding affinity to human partial length BRAF V600E mutant (S429 to E741 residues) expressed in mammalian expression system assessed as residual binding level at 1 uM by Kinomescan method relative to control.
The target of series [6] is Serine/threonine-protein kinase Chk2 (Homo sapiens) (UniProt O96017). The experiment in a line: Binding affinity to wild-type human partial length CHEK2 (S253 to E574 residues) expressed in bacterial expression system assessed as residual binding level at 1 uM by Kinomescan method relative to control.
The target of series [7] is Casein kinase I isoform alpha (Homo sapiens) (UniProt P48729). As to the kind of experiment: Binding affinity to wild-type human partial length CSNK1A1 (M1 to L450 residues) expressed in mammalian expression system assessed as residual binding level at 1 uM by Kinomescan method relative to control.
Series [8] deals with Cyclin-G-associated kinase (Homo sapiens) (UniProt O14976). The experiment in a line: Binding affinity to wild-type human partial length GAK (G13 to Y338 residues) expressed in bacterial expression system assessed as residual binding level at 1 uM by Kinomescan method relative to control.
Series [9] has as its target Rhodopsin kinase GRK7 (Homo sapiens) (UniProt Q8WTQ7). As to the kind of experiment: Binding affinity to wild-type human full length GRK7 (M1 to L553 residues) expressed in mammalian expression system assessed as residual binding level at 1 uM by Kinomescan method relative to control. A digest of the protocol: (§2)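 Single-point kinome-wide KINOMEscan binding panel, test compound at 1 μM, run by the provider's standard protocol.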

Series [10] deals with Glycogen synthase kinase-3 alpha (Homo sapiens) (UniProt P49840). The experiment in a line: Binding affinity to wild-type human full length GSK3A (M1 to S483 residues) expressed in bacterial expression system assessed as residual binding level at 1 uM by Kinomescan method relative to control. The procedure, abridged: as §2
Series [11] addresses Mitogen-activated protein kinase kinase kinase 3 (Homo sapiens) (UniProt Q99759). As to the kind of experiment: Binding affinity to wild-type human partial length MAP3K3 (E320 to Y626 residues) expressed in mammalian expression system assessed as residual binding level at 1 uM by Kinomescan method relative to control.
In series [12] the target is Serine/threonine-protein kinase Nek3 (Homo sapiens) (UniProt P51956). As to the kind of experiment: Binding affinity to wild-type human full length NEK3 (M1 to R506 residues) expressed in mammalian expression system assessed as residual binding level at 1 uM by Kinomescan method relative to control. The procedure, abridged:
as §2

For series [13], the target named is Serine/threonine-protein kinase Nek4 (Homo sapiens) (UniProt P51957). The experiment in a line: Binding affinity to wild-type human full length NEK4 (M1 to F841 residues) expressed in mammalian expression system assessed as residual binding level at 1 uM by Kinomescan method relative to control. A digest of the protocol: as §2
The target of series [14] is Serine/threonine-protein kinase Nek9 (Homo sapiens) (UniProt Q8TD19). As to the kind of experiment: Binding affinity to wild-type human partial length NEK9 (P32 to R328 residues) expressed in bacterial expression system assessed as residual binding level at 1 uM by Kinomescan method relative to control.
In series [15] the target is Mitogen-activated protein kinase kinase kinase 14 (Homo sapiens) (UniProt Q99558). As to the kind of experiment: Binding affinity to wild-type human partial length NIK (L318 to P947 residues) expressed in mammalian expression system assessed as residual binding level at 1 uM by Kinomescan method relative to control.
In series [16] the target is Phosphatidylinositol 4-phosphate 5-kinase type-1 alpha (Homo sapiens) (UniProt Q99755). As to the kind of experiment: Binding affinity to wild-type human full length PIP5K1A (M1 to H562 residues) expressed in bacterial expression system assessed as residual binding level at 1 uM by Kinomescan method relative to control.
Series [17] has as its target Proto-oncogene tyrosine-protein kinase receptor Ret (Homo sapiens) (UniProt P07949). The experiment in a line: Binding affinity to wild-type human partial length RET (E713 to D1014 residues) expressed in bacterial expression system assessed as residual binding level at 1 uM by Kinomescan method relative to control.
Series [18] deals with BDNF/NT-3 growth factors receptor (Homo sapiens) (UniProt Q16620). The experiment in a line: Binding affinity to wild-type human partial length TRKB (Q547 to G838 residues) expressed in mammalian expression system assessed as residual binding level at 1 uM by Kinomescan method relative to control.
For series [19], the target named is Serine/threonine-protein kinase ULK1 (Homo sapiens) (UniProt O75385). The experiment in a line: Binding affinity to wild-type human partial length ULK1 (M1 to T309 residues) expressed in mammalian expression system assessed as residual binding level at 1 uM by Kinomescan method relative to control.
The target in series [20] is Phosphatidylinositol 3-kinase catalytic subunit type 3 (Homo sapiens) (UniProt Q8NEB9). The experiment in a line: Binding affinity to wild-type human partial length VPS34 (S282 to H879 residues) expressed in mammalian expression system assessed as residual binding level at 1 uM by Kinomescan method relative to control.
The target of series [21] is Serine/threonine-protein kinase 32B (Homo sapiens) (UniProt Q9NY57). The experiment in a line: Binding affinity to wild-type human full length YANK2 (M1 to S414 residues) expressed in bacterial expression system assessed as residual binding level at 1 uM by Kinomescan method relative to control.
Series [22] concerns the target Mitogen-activated protein kinase kinase kinase 19 (Homo sapiens) (UniProt Q56UN5). As to the kind of experiment: Binding affinity to wild-type human partial length YSK4 (T1019 to H1328 residues) expressed in mammalian expression system assessed as residual binding level at 1 uM by Kinomescan method relative to control.
The target in a further series is CYP2C9 (Homo sapiens, UniProt P11712). As to the kind of experiment: Residual activity of CYP2C9 in human liver microsomes at 10 uM using tolbutamide 4-hydroxylase as substrate preincubated for 5 mins followed by NADPH addition measured after 15 mins by LC/MS/MS analysis relative to control. The following applies: probe tolbutamide (4-hydroxylation).

Sequence of Serine/threonine-protein kinase Nek4 (Homo sapiens) (P51957 whole entry, looked up, the tested form may be a part): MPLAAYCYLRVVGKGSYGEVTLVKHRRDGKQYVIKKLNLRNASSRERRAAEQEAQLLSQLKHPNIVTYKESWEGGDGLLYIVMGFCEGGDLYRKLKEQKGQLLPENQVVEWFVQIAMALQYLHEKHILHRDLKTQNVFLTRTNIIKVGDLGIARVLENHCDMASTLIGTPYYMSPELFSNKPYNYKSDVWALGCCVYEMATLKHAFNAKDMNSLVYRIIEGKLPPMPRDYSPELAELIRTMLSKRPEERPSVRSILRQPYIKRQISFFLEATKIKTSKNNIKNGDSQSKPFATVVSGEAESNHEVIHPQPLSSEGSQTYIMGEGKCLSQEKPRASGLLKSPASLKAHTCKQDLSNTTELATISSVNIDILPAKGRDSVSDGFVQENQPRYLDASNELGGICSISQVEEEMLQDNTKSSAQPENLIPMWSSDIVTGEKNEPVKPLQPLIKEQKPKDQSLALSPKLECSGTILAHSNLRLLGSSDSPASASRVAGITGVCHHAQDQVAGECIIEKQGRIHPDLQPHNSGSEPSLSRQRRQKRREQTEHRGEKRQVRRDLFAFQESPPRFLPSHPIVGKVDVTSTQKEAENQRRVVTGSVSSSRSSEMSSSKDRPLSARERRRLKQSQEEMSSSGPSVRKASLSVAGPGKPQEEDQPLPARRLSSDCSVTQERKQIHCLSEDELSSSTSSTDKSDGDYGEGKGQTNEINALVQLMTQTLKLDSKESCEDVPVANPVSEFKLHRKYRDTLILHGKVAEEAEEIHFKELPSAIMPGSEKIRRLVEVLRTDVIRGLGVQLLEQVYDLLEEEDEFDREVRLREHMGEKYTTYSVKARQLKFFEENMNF
Sequence of Phosphatidylinositol 4-phosphate 5-kinase type-1 alpha (Homo sapiens) (Q99755 whole entry, the tested form may be a part): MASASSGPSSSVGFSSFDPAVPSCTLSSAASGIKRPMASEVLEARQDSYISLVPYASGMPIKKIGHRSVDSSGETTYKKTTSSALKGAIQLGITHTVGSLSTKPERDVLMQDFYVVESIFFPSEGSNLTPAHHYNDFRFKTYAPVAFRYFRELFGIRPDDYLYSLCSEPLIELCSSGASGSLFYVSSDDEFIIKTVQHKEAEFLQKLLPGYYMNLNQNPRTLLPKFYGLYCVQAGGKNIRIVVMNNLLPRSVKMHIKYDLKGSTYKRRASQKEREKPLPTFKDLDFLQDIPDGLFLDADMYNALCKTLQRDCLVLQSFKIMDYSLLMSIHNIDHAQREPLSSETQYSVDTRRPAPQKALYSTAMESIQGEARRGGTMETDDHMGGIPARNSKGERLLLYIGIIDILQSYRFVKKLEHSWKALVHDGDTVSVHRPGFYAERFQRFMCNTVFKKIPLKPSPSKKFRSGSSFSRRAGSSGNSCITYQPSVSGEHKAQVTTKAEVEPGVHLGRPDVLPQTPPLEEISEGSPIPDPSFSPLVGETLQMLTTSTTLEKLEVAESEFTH
Sequence of Serine/threonine-protein kinase B-raf (Homo sapiens), P15056 [V600E] (P15056 whole entry V600E, the tested form may be a part): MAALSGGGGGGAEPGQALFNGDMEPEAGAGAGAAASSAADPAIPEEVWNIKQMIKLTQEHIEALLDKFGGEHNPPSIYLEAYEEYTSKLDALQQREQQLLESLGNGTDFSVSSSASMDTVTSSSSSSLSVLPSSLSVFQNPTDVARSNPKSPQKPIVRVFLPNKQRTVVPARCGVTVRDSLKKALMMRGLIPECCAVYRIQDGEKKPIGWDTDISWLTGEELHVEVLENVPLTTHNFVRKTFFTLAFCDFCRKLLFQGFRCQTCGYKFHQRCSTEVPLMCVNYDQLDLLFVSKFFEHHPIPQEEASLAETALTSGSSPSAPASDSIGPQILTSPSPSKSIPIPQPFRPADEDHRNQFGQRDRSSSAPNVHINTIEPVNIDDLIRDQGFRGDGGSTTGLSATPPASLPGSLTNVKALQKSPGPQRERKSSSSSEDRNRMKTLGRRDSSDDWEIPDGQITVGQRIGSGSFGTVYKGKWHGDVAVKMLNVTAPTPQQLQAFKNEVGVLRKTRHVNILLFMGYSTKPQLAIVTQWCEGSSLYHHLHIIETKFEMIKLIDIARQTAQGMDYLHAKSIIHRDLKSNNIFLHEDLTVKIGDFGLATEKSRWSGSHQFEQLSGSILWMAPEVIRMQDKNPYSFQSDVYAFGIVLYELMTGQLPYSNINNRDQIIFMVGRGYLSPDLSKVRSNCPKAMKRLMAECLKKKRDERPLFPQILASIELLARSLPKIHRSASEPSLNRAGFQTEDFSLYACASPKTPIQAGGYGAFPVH
Sequence of Phosphatidylinositol 3-kinase catalytic subunit type 3 (Homo sapiens) (Q8NEB9 whole entry, the tested form may be a part): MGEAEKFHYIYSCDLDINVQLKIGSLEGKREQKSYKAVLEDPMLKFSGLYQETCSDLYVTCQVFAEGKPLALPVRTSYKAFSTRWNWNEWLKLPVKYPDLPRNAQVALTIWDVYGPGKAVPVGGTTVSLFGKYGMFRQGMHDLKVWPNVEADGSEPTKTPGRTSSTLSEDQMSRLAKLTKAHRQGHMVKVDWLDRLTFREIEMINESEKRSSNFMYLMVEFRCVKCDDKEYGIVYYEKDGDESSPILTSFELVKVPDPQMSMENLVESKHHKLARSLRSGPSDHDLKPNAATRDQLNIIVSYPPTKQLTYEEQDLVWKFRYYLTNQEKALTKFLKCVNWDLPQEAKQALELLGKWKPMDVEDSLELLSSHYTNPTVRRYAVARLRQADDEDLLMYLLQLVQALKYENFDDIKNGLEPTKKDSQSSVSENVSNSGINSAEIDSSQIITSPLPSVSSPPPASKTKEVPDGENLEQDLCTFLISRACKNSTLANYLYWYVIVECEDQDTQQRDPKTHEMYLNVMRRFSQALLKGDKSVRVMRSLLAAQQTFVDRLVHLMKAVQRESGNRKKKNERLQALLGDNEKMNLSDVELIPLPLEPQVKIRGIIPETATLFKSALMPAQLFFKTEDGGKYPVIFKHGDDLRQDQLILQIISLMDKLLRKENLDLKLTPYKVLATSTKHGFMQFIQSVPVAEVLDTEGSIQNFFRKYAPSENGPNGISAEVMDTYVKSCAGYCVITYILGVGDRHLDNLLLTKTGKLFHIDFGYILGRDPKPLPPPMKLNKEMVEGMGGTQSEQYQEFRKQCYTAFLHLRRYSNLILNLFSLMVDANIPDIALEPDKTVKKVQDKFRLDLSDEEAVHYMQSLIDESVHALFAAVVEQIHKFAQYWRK
Sequence of Rhodopsin kinase GRK7 (Homo sapiens) (Q8WTQ7 whole entry, the tested form may be a part): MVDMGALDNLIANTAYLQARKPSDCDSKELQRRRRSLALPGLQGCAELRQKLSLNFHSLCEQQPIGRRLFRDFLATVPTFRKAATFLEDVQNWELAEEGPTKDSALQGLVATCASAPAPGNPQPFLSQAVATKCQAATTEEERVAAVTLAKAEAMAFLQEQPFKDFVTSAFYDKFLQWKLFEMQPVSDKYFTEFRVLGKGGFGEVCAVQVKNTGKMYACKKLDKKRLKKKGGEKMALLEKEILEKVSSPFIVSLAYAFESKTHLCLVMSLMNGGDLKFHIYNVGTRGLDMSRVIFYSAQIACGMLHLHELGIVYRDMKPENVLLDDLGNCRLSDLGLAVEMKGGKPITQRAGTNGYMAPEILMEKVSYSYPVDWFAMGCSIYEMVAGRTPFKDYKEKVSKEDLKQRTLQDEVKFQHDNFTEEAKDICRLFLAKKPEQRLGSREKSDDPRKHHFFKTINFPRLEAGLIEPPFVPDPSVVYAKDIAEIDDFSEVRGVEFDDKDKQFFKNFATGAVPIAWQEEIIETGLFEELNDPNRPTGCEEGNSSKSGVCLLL
Sequence of Casein kinase I isoform alpha (Homo sapiens) (P48729 2-337 limits assumed): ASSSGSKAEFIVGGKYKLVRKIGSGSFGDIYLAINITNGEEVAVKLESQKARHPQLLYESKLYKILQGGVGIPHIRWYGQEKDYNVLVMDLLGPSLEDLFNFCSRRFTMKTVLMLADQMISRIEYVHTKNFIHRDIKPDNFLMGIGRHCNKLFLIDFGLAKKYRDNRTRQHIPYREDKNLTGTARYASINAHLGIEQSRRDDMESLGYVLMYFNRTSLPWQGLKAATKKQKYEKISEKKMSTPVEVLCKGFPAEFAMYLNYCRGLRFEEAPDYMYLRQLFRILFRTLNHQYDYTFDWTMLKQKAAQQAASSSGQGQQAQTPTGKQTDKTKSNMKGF
Sequence of Serine/threonine-protein kinase Nek9 (Homo sapiens) (Q8TD19 whole entry, the tested form may be a part): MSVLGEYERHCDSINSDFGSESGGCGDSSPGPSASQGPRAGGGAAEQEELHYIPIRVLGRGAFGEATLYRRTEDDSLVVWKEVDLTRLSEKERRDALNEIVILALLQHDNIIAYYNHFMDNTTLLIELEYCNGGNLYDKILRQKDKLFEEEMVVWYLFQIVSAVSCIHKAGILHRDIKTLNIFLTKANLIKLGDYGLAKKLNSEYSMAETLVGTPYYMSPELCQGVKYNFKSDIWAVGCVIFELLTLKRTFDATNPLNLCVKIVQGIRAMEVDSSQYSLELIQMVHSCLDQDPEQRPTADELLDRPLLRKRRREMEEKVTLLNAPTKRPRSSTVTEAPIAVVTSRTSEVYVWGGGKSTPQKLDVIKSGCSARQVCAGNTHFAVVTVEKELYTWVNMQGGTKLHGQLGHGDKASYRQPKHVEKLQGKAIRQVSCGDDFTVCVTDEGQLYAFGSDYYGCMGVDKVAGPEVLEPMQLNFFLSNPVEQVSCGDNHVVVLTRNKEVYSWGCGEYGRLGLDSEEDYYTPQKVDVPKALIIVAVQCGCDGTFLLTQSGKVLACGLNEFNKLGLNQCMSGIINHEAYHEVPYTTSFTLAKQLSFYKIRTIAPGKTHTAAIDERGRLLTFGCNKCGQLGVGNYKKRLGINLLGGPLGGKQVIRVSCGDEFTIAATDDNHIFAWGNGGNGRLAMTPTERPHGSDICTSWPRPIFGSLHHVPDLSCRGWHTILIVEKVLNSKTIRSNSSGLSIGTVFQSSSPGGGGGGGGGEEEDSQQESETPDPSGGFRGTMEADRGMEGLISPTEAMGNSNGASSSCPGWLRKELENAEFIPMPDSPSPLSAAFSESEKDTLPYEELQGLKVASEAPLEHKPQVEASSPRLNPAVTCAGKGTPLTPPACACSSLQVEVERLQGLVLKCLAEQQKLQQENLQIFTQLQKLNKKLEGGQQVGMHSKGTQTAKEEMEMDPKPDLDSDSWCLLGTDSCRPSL

`C=CC(=O)Nc1cc(Nc2ncc(Cl)c(Nc3ccccc3S(=O)(=O)C(C)C)n2)c(OC)cc1N(C)CCN(C)C`: the Activity in series [1] is 2.8%; in series [2] it was 9.5%; in series [3], 2.1%; in series [4], 0%; in series [5], 88%; in [6], 0.35%. Also, the Activity was found to be 74% in series [7]; 29% in series [8]; 4.3% in series [9]; 99% in series [10]; 17% in series [11]; 67% in [12]. Also, the Activity in series [13] turned out to be 100%; in [14], 70%; in [15], 91%; in [16], 91%; in series [17], 13%; in series [18], 30%. Besides, the Activity in series [19] came to 0.3%; in series [20], 67%; in series [21], 2.4%; in series [22], 14%. The same molecule gave an Activity at […], 10 µM on CYP2C9 of 83%.

Source of the values: ChEMBL document CHEMBL4382192, “Discovery of a potent dual ALK and EGFR T790M inhibitor” (Eur J Med Chem, 2017).
